Hits are enriched below; roughly 1.1% of the tested compounds scored in any of these assays.
Thrombin inh – thrombin (human) inhibition | P00734 | inhibition, % at 5 µM | alpha-thrombin, Boc-VPR-AMC fluorogenic substrate cleavage | 220,000 compounds, 0.26% hits;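 active = inhibition at or above 40%; inactive = inhibition below 40%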;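 also: 0% = enzyme with no compound and 100% = wells without enzyme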
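System: human alpha-thrombin protein; Compound dosing: one concentration per compound, 5 µM, with 0.2% DMSO; Timing: reaction at room temperature; Technique: AMC fluorescence, 355/460 nm; Controls: enzyme without compound as high, wells lacking enzyme as low.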
FXIa inh 1536 – blocks human coagulation factor XIa protease activity; purified FXIa, Boc-Glu-Ala-Arg-AMC fluorogenic substrate; inhibition, % at 5 µM; 220,000 compounds, 0.14% hits; AID 798;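 active = inhibition of at least 40%; inactive = inhibition below 40%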;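 also: fluorescence of freed AMC excited at 355 nm; 0% = enzyme without compound and 100% = no enzyme blank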
FXIIa inh 1536 – factor XIIa (human) inhibition. purified FXIIa, Boc-QGR-AMC fluorogenic substrate, 2 h. 220,000 compounds, 0.3% hits. P00748. inhibition, % at 5 µM; in the data active = inhibition above about 40%;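 also: 0% = enzyme with no compound and 100% = blank without enzyme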
KLK5 inh – blocks human kallikrein 5 protease activity | Q9Y337 | recombinant hK5, fluorogenic AMC substrate cleavage | inhibition, % at 5 µM | 210,000 compounds, 0.59% hits | AID 873;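 active = inhibition of 40% or more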;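 also: 0% = enzyme controls without compound and 100% = no-enzyme blanks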
Furin inhibitor – inhibitors of human furin. inhibition, % at 20 µM or 30 µM. purified furin, fluorogenic substrate cleavage. P09958. 220,000 compounds, 0.061% hits. AID 463115; in the data active = inhibition above about 25%
Target sequence (P09958 108-714 limits assumed): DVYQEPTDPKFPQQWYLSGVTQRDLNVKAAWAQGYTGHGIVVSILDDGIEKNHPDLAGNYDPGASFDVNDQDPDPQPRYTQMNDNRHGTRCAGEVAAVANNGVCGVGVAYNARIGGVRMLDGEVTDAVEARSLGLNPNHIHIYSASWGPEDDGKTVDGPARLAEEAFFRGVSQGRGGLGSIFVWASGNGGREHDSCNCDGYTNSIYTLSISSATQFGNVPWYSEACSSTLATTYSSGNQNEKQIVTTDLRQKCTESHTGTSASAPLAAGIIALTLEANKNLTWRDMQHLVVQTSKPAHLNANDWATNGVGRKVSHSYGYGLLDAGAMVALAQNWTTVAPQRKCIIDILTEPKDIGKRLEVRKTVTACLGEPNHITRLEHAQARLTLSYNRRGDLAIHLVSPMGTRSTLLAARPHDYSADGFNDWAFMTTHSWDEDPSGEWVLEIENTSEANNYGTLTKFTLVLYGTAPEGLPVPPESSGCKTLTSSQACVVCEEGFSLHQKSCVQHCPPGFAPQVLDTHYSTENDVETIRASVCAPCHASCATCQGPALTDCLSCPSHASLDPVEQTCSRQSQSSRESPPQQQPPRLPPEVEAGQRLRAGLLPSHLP
Active calls of the source: *; . = no result given.

SMILES	Thrombin inh	FXIa inh 1536	FXIIa inh 1536	KLK5 inh	Furin inhibitor
O=C(COC(=O)c1ccccc1Br)Nc1ccccc1F	0	-2	13	0	-28
CCOc1ncccc1C(=O)OCC(=O)c1cc(OC)c(OC)c(OC)c1	2	0	11	1	-28
CCN(CC)S(=O)(=O)c1cc(C(=O)O)ccc1OC	0	0	8	7	-7
COc1cc2c3c(c1)C1(C(=O)N3C(C)(C)C=C2C)C(C#N)=C(N)Oc2cc(O)ccc21 (stereo not given)	12	4	25	64*	-12
O=C(c1cccs1)n1nc(-c2ccc(Cl)cc2)nc1NCc1ccco1	7	3	17	-2	-17
Cc1ccc(F)cc1NC(=O)N1c2ccccc2NC(=O)CC1C (stereo not given)	0	-8	10	0	-20
COc1nccnc1NS(=O)(=O)c1ccc(NC(=O)c2cccc(C)c2)cc1	1	-5	2	8	-24
COc1cc(/C=C2/C(=O)NN(c3cccc(C)c3)C2=O)ccc1OC(=O)c1ccco1	6	19	12	60*	-15
CCS(=O)(=O)c1nc(S(=O)(=O)c2ccc(Cl)cc2)c(NCc2ccccn2)s1	-3	0	6	.	-19
O=C1S/C(=C/c2ccccc2F)C(=O)N1CCN=C1NS(=O)(=O)c2ccccc21	5	7	15	-9	5
O=C1CC(c2cccs2)c2cc3c(cc2N1)OCO3 (stereo not given)	0	1	17	46*	-21
O=C(NCc1ccccc1)C1=C[C@@H](c2coc3ccccc3c2=O)C[C@@H](OCCCCO)O1	41*	1	14	6	-18
O=c1[nH]c(=O)n(Cc2ccco2)c2c1C(C(F)(F)F)(C(F)(F)F)N=C(c1ccc(F)cc1)N2	-3	-3	4	4	-9
O=C(O)c1cccc(-c2ccc(/C=N/n3cnc4sc5c(c4c3=O)CCCC5)o2)c1	-4	3	5	3	-18
COc1ccc(CN(C)C(=S)Nc2ccc(Cl)cc2)cc1	-1	27	42*	30	-15
O=S(=O)(Nc1ncnc2sc3c(c12)CCC3)c1ccc2ccccc2c1	1	0	14	8	-15
COC(=O)CCCCCC(CCC(=O)OC)NC(C)=O (stereo not given)	24	6	16	51*	-7
O=C1c2cccc3cccc(c23)C(=O)N1OS(=O)(=O)c1ccccc1	12	-18	-3	-33	-2
CCN(CC)S(=O)(=O)c1ccc(NS(=O)(=O)c2ccc(F)cc2)cc1	3	2	14	-6	-7
Fc1cccc2sc(N3CCCC3)nc12	3	4	2	-13	-19
COc1cc(C(=O)OCCN2CCOCC2)cc(OC)c1OC	0	-1	14	-6	-23
CCn1cc(C(=O)NCc2cccnc2)c(=O)c2cc(F)c(N3CCN(C(=O)c4ccco4)CC3)cc21	1	15	41*	4	-22
COc1ccc(-c2csc(NC(=O)CSc3nc(SC)ns3)n2)cc1	1	6	7	-7	-26
Cc1ccc(NC2=NC3(CCCCC3)N=C(N)N2)c(C)c1	2	45*	13	37	-11
O=C1C(Cl)=C(Nc2ccccc2)C(=O)c2ccccc21	-3	-4	9	-15	-24
SMILES	Thrombin inh	FXIa inh 1536	FXIIa inh 1536	KLK5 inh	Furin inhibitor
COc1cc2[nH]c(=S)n(CCN3CCOCC3)c(=O)c2cc1OC	13	8	-12	104*	-28
Cc1ccc(-c2c[n+](CC(=O)Nc3nc(-c4ccc(F)cc4)cs3)c3n2CCC3)cc1	21	6	27	49*	-9
CC(=O)n1nc(-c2ccc(Cl)cc2)nc1NCc1ccco1	47*	-12	15	1	-12
CCOC(=O)CSC1=NC(=O)/C(=C/c2ccc(Br)cc2)S1	-2	2	-2	-5	-28
Cc1cc(C(=O)Cn2nc(C(=O)O)c3ccccc3c2=O)c(C)n1-c1ccc(F)cc1	4	24	26	-2	-12
CC1CCc2[nH]nc(C(=O)O)c2C1 (stereo not given)	78*	15	5	32	-18
COc1ccc(C(=O)Nc2ccc(S(=O)(=O)NC(C)=O)cc2)cc1[N+](=O)[O-]	-4	-1	5	1	-23
COC(=O)CS(=O)(=O)c1nnc([C@H](Cc2ccccc2)NC(=O)OC(C)(C)C)o1	2	0	42*	-5	0
Nn1c(SCC(=O)Nc2ccccc2F)nnc1-c1cccnc1	-4	-1	6	-10	-20
O=C(N/N=C/c1cccc([N+](=O)[O-])c1)C1CC(=O)N(c2ccc(Cl)cc2)C1 (stereo not given)	-6	-5	6	-3	3
O=[N+]([O-])c1cc(-c2ncccn2)cs1	-3	-2	8	-13	-22
